Measured values published in ChEMBL document CHEMBL1122741, “Substituted 5,6-dihydrofuro[3,2-f]-1,2-benzisoxazole-6-carboxylic acids: high-ceiling diuretics with uricosuric activity” (J Med Chem, 1984).

System: Mus musculus
Test: Na+ excretion mequiv/kg in saline-loaded mice administered at a dose 2 […] perorally
Assay type: ADME, organism-based
Conditions: in vivo, po
How it was run: (§1)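 Saline-loaded male mice, 16-30 g. Compound po in 0.2% hydroxypropylmethylcellulose at 10 mL/kg, vehicle alone for controls, followed by 0.9% saline po at 3% of body weight. Doses were 0.3-250 mg/kg po. Five mice per metabolism cage, four cages per dose, pooled urine collected for 4 h. Na+ reported as mean ± SEM mequiv/kg; ANOVA with Duncan's test or unpaired t test against control.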

Structure (SMILES) | Na+ excretion
C=C(CC)C(=O)c1ccc(OCC(=O)O)c(Cl)c1Cl [ETHACRYNIC ACID] | 2.9 mequiv/kg
CC1(c2ccccc2)Cc2cc(OCC(=O)O)c(Cl)c(Cl)c2C1=O (configuration not stated) [INDACRINONE] | 4 m equiv kg-1

System: Mus musculus
Test: Na+ excretion mequiv/kg in saline-loaded mice administered at a dose 250 […] perorally
Assay type: ADME, organism-based
Conditions: in vivo, po
How it was run: as §1

Structure (SMILES) | Na+ excretion [m equiv kg-1]
O=C(O)COc1ccc(C(=O)c2cccs2)c(Cl)c1Cl | 7.7

System: Mus musculus
Test: Na+ excretion mequiv/kg in saline-loaded mice administered at a dose 3 […] perorally
Assay type: ADME, organism-based
Conditions: in vivo, po
How it was run: as §1

Structure (SMILES) | Na+ excretion [m equiv kg-1]
NS(=O)(=O)c1cc2c(cc1Cl)NCNS2(=O)=O [HYDROCHLOROTHIAZIDE] | 4.5

System: Mus musculus
Test: Na+ excretion mequiv/kg in saline-loaded mice administered at a dose 30 […] perorally
Assay type: ADME, organism-based
Conditions: in vivo, po
How it was run: as §1

Structure (SMILES) | Na+ excretion [m equiv kg-1]
NS(=O)(=O)c1cc2c(cc1Cl)NCNS2(=O)=O [HYDROCHLOROTHIAZIDE] | 6.7

System: Canis familiaris
Test: Na+ excretion mequiv /kg in 6 conscious female dogs administered perorally during 0-6 hr
Assay type: ADME, organism-based, Canis lupus familiaris
Conditions: dog, in vivo, po
How it was run: (§2)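 Conscious female dogs dosed at 3 mg/kg po, except one reference at 10 mg/kg, one dose per dog. Urine collected to 6 h and centrifuged; heparinized venous plasma taken at each collection. Na+ and urate measured by standard methods, mean ± SEM over 0-6 h. Compared with vehicle by ANOVA/Duncan's test or unpaired t test.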

Structure (SMILES) | Na+ excretion [m equiv kg-1]
O=C(O)C1Cc2cc3c(-c4ccccc4F)noc3c(Cl)c2O1 (stereo in doubt; 15k) | 8.18

System: Canis familiaris
Test: Na+ excretion mequiv /kg in conscious female dogs administered perorally during 0-6 hr
Assay type: ADME, organism-based, Canis lupus familiaris
Conditions: dog, in vivo, po
How it was run: as §2

Structure (SMILES) | Na+ excretion [m equiv kg-1]
O=C(O)C1Cc2cc3c(-c4ccccc4F)noc3c(Cl)c2O1 (stereo in doubt; 29) | 7.6

System: Mus musculus
Test: Na+ excretion mequiv /kg in saline-loaded mice administered at a dose 10 […] perorally
Assay type: ADME, organism-based
Conditions: in vivo, po
How it was run: as §1

Structure (SMILES) | Na+ excretion [m equiv kg-1]
O=C(O)C1Cc2cc3c(-c4ccccc4F)noc3c(Cl)c2O1 (stereo in doubt; 15k) | 8.2
O=C(O)C1Cc2cc3c(-c4ccccc4F)noc3c(Cl)c2O1 (stereo in doubt; 29) | 8.1

System: Mus musculus
Test: Na+ excretion mequiv /kg in saline-loaded mice administered at a dose 2 […] perorally
Assay type: ADME, organism-based
Conditions: in vivo, po
How it was run: as §1

Structure (SMILES) | Na+ excretion [m equiv kg-1]
O=C(O)C1Cc2cc3c(-c4ccccc4F)noc3c(Cl)c2O1 (stereo in doubt; 15k) | 4.2
O=C(O)C1Cc2cc3c(-c4ccccc4F)noc3c(Cl)c2O1 (stereo in doubt; 29) | 5.5

System: Mus musculus
Test: Na+ excretion mequiv /kg in saline-loaded mice administered at a dose 50 […] perorally
Assay type: ADME, organism-based
Conditions: in vivo, po
How it was run: as §1

Structure (SMILES) | Na+ excretion [m equiv kg-1]
O=C(O)C1Cc2cc3c(-c4ccccc4F)noc3c(Cl)c2O1 (stereo in doubt; 15k) | 11.9
O=C(O)C1Cc2cc3c(-c4ccccc4F)noc3c(Cl)c2O1 (stereo in doubt; 29) | 13.2

System: Canis familiaris
Test: Na+ excretion mequiv/kg in 4 conscious female dogs administered perorally during 0-6 hr
Assay type: ADME, organism-based, Canis lupus familiaris
Conditions: dog, in vivo, po
How it was run: as §2

Structure (SMILES) | Na+ excretion [m equiv kg-1]
CC1(c2ccccc2)Cc2cc(OCC(=O)O)c(Cl)c(Cl)c2C1=O (configuration not stated) [INDACRINONE] | 1.44

System: Mus musculus
Test: Na+ excretion mequiv/kg in 4 saline-loaded mice administered at a dose 50 […] perorally
Assay type: ADME, organism-based
Conditions: in vivo, po
How it was run: as §1

Structure (SMILES) | Na+ excretion [m equiv kg-1]
CC1(c2ccccc2)Cc2cc(OCC(=O)O)c(Cl)c(Cl)c2C1=O (configuration not stated) [INDACRINONE] | 12.6

System: Canis familiaris
Test: Na+ excretion mequiv/kg in 6 conscious female dogs administered perorally during 0-6 hr
Assay type: ADME, organism-based, Canis lupus familiaris
Conditions: dog, in vivo, po
How it was run: as §2

Structure (SMILES) | Na+ excretion [m equiv kg-1]
O=C(O)COc1ccc(C(=O)c2cccs2)c(Cl)c1Cl | 1.54

System: Mus musculus
Test: Na+ excretion mequiv/kg in saline-loaded mice administered at a dose 10 […] perorally
Assay type: ADME, organism-based
Conditions: in vivo, po
How it was run: as §1

Structure (SMILES) | Na+ excretion [m equiv kg-1]
O=C(O)COc1ccc(C(=O)c2cccs2)c(Cl)c1Cl | 3.7
CC1(c2ccccc2)Cc2cc(OCC(=O)O)c(Cl)c(Cl)c2C1=O (configuration not stated) [INDACRINONE] | 8

System: Mus musculus
Test: Na+ excretion mequiv[…] in saline-loaded mice administered at a dose 10 […] perorally
Assay type: ADME, organism-based
Conditions: in vivo, po
How it was run: as §1

Structure (SMILES) | Na+ excretion [mequiv/kg]
C=C(CC)C(=O)c1ccc(OCC(=O)O)c(Cl)c1Cl [ETHACRYNIC ACID] | 3.2

System: Mus musculus
Test: Na+ excretion mequiv[…] in saline-loaded mice administered at a dose 10 […] perorally* -significantly different from control(p<0.05) and Duncan's test
Assay type: ADME, organism-based
Conditions: in vivo, po
How it was run: as §1

Structure (SMILES) | Na+ excretion [mequiv/kg]
C=C(CC)C(=O)c1ccc(OCC(=O)O)c(Cl)c1Cl [ETHACRYNIC ACID] | 5.9

System: not listed separately
Test: urate excreted in 4 Cebus monkey''s during 0-6 hr
Assay type: ADME
Conditions: in vivo
How it was run: (§3)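 Male and female Cebus monkeys, 4-6 per group, fasted for 6 h after dosing, water ad libitum. 20 mg/kg in 0.2% hydroxypropylmethylcellulose at 1.0 mL/kg by nasogastric tube, then water load of 5% body weight. Urine collected in metabolism pans at 2, 6 and 24 h and assayed for uric acid. Urate in mg/kg over 0-6 h, mean ± SEM.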

Structure (SMILES) | Excretion [mg/kg]
O=C(O)COc1ccc(C(=O)c2cccs2)c(Cl)c1Cl | 11.81
O=C(O)C1Cc2cc3c(-c4ccccc4F)noc3c(Cl)c2O1 (stereo in doubt; 15k) | 7.08
CC1(c2ccccc2)Cc2cc(OCC(=O)O)c(Cl)c(Cl)c2C1=O (configuration not stated) [INDACRINONE] | 9.53

Species: Canis familiaris
Test: urate excreted in 4 female dogs during 0-6 hr
Assay type: ADME, organism-based, Canis lupus familiaris
Conditions: dog, in vivo
How it was run: as §2

Structure (SMILES) | Excretion [mg/kg]
CC1(c2ccccc2)Cc2cc(OCC(=O)O)c(Cl)c(Cl)c2C1=O (configuration not stated) [INDACRINONE] | 0.71

System: not listed separately
Test: urate excreted in 6 Cebus monkey''s during 0-6 hr
Assay type: ADME
Conditions: in vivo
How it was run: as §3

Structure (SMILES) | Excretion [mg/kg]
O=C(O)C1Cc2cc3c(-c4ccccc4F)noc3c(Cl)c2O1 (stereo in doubt; 29) | 8.34

Species: Canis familiaris
Test: urate excreted in 6 female dogs during 0-6 hr
Assay type: ADME, organism-based, Canis lupus familiaris
Conditions: dog, in vivo
How it was run: as §2

Structure (SMILES) | Excretion [mg/kg]
O=C(O)COc1ccc(C(=O)c2cccs2)c(Cl)c1Cl | 0.8

Species: Canis familiaris
Test: urate excreted in female dogs during 0-6 hr
Assay type: ADME, organism-based, Canis lupus familiaris
Conditions: dog, in vivo
How it was run: as §2

Structure (SMILES) | Excretion [mg/kg]
O=C(O)C1Cc2cc3c(-c4ccccc4F)noc3c(Cl)c2O1 (stereo in doubt; 15k) | 0.82
O=C(O)C1Cc2cc3c(-c4ccccc4F)noc3c(Cl)c2O1 (stereo in doubt; 29) | 1.32

System: Canis familiaris
Test: ED5(natriuretic potency) is the oral dose(mg/kg) required to produce an excretion of 5 milliequivalents of Na+per kilogram during 0-6 hr in female dogs (Highest dose tested was 30 mg/kg)
Assay type: functional, Canis lupus familiaris
Conditions: not given
How it was run: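 Female dogs, conscious, one oral dose per dog per experiment. Urine collected and centrifuged; venous plasma drawn at each collection time. Samples assayed for Na+, K+, Cl-, urate and glucose by standard methods. Cumulative Na+ output expressed as mequiv/kg over 6 h, at least two dogs/dose. ED5 read from regression of Na+ excretion against log dose.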

Structure (SMILES) | ED5 [mg/kg]
CC1(c2ccccc2)Cc2cc(OCC(=O)O)c(Cl)c(Cl)c2C1=O (configuration not stated) [INDACRINONE] | 7.64

Same assay, conditions: 30 mg/kg

Structure (SMILES) | ED5 [mg/kg]
O=C(O)C1Cc2cc3c(-c4ccccc4F)noc3c(Cl)c2O1 (stereo in doubt; 15k) | 0.6
O=C(O)C1Cc2cc3c(-c4ccccc4F)noc3c(Cl)c2O1 (stereo in doubt; 29) | 0.71

System: Mus musculus
Test: ED6 (natriuretic potency) is the oral dose(mg/kg) required to produce an excretion of 6 milliequivalents of Na+per kilogram during 0-4 hr in male mice (Highest dose tested was 50 mg/kg)
Assay type: functional
Conditions: not given
How it was run: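 Male mice, 16-30 g, fed ad libitum beforehand. Compound in 0.2% hydroxypropylmethylcellulose given po at 10 mL/kg, then 0.9% saline po at 3% of body weight. Five mice pooled per metabolism cage, four cages per dose. Combined urine collected 0-4 h and assayed for Na+, K+, Cl-, uric acid as mequiv/kg per cage. ED6 from regression of Na+ against log dose.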

Structure (SMILES) | ED6 [mg/kg]
CC1(c2ccccc2)Cc2cc(OCC(=O)O)c(Cl)c(Cl)c2C1=O (configuration not stated) [INDACRINONE] | 4.4

Same assay, conditions: 50 mg/kg

Structure (SMILES) | ED6 [mg/kg]
O=C(O)C1Cc2cc3c(-c4ccccc4F)noc3c(Cl)c2O1 (stereo in doubt; 15k) | 4.2
O=C(O)C1Cc2cc3c(-c4ccccc4F)noc3c(Cl)c2O1 (stereo in doubt; 29) | 2.95

System: Rattus norvegicus
Test: ED2(natriuretic potency) is the oral dose(mg/kg) required to produce an excretion of 2 milliequivalents of Na+per kilogram during 0-4 hr in female rats (Highest dose tested was 100 mg/kg)
Assay type: functional
Conditions: not given
How it was run: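 Female Sprague-Dawley rats, 175-225 g, on sucrose and water for 18 h, given 5 mg DOCA sc 2 h before dosing. Compound in 0.2% methylcellulose given by gavage at 2 mL/kg, then a 30 mL/kg load of 0.34% NaCl/0.69% KCl. Individual metabolism cages, urine collected 0-4 h for Na+, K+, Cl-. Two-stage two-dose screen at 2 rats/dose, then at least four doses at 4 rats/dose. ED2 taken from regression of Na+ excretion against log dose.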

Structure (SMILES) | ED2 [mg/kg]
O=C(O)C1Cc2cc3c(-c4ccccc4F)noc3c(Cl)c2O1 (stereo in doubt; 15k) | 40
CC1(c2ccccc2)Cc2cc(OCC(=O)O)c(Cl)c(Cl)c2C1=O (configuration not stated) [INDACRINONE] | 5.2

System: Mus musculus
Test: Na+ excretion mequiv/kg in saline-loaded mice administered at a dose 50 […] perorally
Assay type: ADME, organism-based
Conditions: in vivo, po
How it was run: as §1

Structure (SMILES) | Na+ excretion [m equiv kg-1]
O=C(O)COc1ccc(C(=O)c2cccs2)c(Cl)c1Cl | 6.3
